# Screening results from PubChem BioAssay.
# RGS4 act – potentiators or activators of RGS4; AID 463111; HEK293 M3R/inducible RGS4, carbachol calcium flux Fluo4; active compounds read low; hit rate 0.92% among 310,000; B-score at 10 µM;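 active = B-score of the integrated calcium signal more than 4 SD below the library mean, with starting fluorescence not abnormally high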;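 also: negative B-score means reduced calcium response which marks RGS4 activation or potentiation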
#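 System – HEK293 FlpIn-TREx cells, stable M3R, doxycycline-inducible RGS4 · Reagent – ECmax carbachol challenge · Times – compound preincubation 20 min at room temperature before agonist · Technique – Fluo4 fluorescence kinetic imaging of calcium · Measure – B score of integrated Fluo4 ratio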
# MrgX1 antag – antagonists of human MrgX1 receptor; B-score at 10 µM; MRGX1-HEK293 calcium flux, Fluo-4, BAM8-22 antagonism; active compounds read low; AID 588676; Q96LB2; hit rate 1.3% among 310,000;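 active = calcium-response B-score plate-corrected more than 3 library SD below zero, starting fluorescence within 5 deviations, no agonist response on first addition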;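 also: peak minus trough fluorescence over baseline after final BAM8-22 challenge near maximal dose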
# Target sequence (Q96LB2 whole entry, looked up): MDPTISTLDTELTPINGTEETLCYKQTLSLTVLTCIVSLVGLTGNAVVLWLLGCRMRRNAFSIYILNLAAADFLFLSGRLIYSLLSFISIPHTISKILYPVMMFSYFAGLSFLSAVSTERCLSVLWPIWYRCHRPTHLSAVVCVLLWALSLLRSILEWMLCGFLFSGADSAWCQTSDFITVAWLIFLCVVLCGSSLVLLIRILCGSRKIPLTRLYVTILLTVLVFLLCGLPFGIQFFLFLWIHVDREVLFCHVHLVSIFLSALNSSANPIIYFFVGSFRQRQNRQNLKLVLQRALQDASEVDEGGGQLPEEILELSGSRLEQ
# MrgX1 agonist – human MrgX1 receptor agonism, primary screen; Q96LB2; MrgX1-HEK293 cells, Fluo-4 calcium fluorescence, agonist mode; active compounds read high; B-score at 10 µM; hit rate 0.44% among 310,000;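 active = calcium response B-score plate-corrected fluorescence ratio at least 3 library SD, with starting fluorescence B-score inside 5 SD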
#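 Test system: HEK293 cells stably expressing human MrgX1 receptor; amount: 15,000 cells per well; doses: compound delivered in addition one of three; times: overnight plating before 1 h dye loading; detection: Fluo-4 NW calcium-flux fluorescence, kinetic read; read-out basis: B-scored fluorescence response ratio; controls: positive and negative controls per plate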
# MrgX1 allo act – allosterically activates human MrgX1 receptor signaling; MrgX1-HEK293, Fluo-4 calcium flux, FDSS; active compounds read high; hit rate 0.63% among 310,000; B-score at 10 µM; Q96LB2; AID 588675;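 active = plate-corrected calcium response at least 3 library SD above typical, normal starting fluorescence, not activating the receptor alone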;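 also: compound read alongside a low EC10 to EC30 dose of BAM8-22 agonist; peak minus trough fluorescence over baseline measured at the second addition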
# RGS4 block – inhibitors of human RGS4 | P49798 | HEK293 M3R/RGS4 inducible, Fluo-4 calcium flux; active compounds read high; triggered by carbachol at its EC20 | B-score at 10 µM | hit rate 0.45% among 310,000 | AID 463165;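 active = B-score, a plate-corrected calcium signal, over three deviations above library mean, with baseline fluorescence within five deviations of library mean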;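 also: RGS4 expression induced by doxycycline in cells with stable M3 receptor; B-score is computed from the integrated fluorescence ratio over baseline after carbachol; higher B-score means a larger calcium signal and so more RGS4 inhibition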
# Target sequence (P49798 whole entry, looked up): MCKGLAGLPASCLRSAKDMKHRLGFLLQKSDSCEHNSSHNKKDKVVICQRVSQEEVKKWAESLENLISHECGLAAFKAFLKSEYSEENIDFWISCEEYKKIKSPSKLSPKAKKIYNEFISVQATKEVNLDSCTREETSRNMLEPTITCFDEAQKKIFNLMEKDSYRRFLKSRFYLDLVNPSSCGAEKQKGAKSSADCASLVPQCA
# RGS4 inh valid – RGS4 inhibitor validation | shares compounds with RGS4 block | HEK293 M3R/RGS4, carbachol calcium Fluo-4 fluorescence; carbachol added at its EC20; 0 = buffer wells, 100 = carbachol control | calcium response, % at 10 µM | hit rate 65% among 1,700 | AID 492999;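 active = duplicate-averaged calcium response above the buffer-only control mean plus 5 SD of those controls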;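 also: integrated fluorescence ratio F max minus min over baseline F0; higher response in RGS4-induced cells means RGS4 inhibition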
# M3R Ca ctr – non-induced cell nonspecific activity of RGS4 inhibitors; shares compounds with RGS4 block; HEK293 M3R non-induced, carbachol calcium Fluo-4; submaximal (EC20) carbachol stimulus; buffer wells 0%, carbachol control wells 100%; activity (percent), % at 10 µM; hit rate 20% among 1,900; AID 493000; call rule not given here;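 also: RGS4 induction absent so cells express M3R without RGS4; higher means more calcium signal and flags a non-specific hit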
# RGS4 inh ctr2 – second counter-screen for RGS4 inhibitors: non-induced cells without carbachol; calcium response (agonist-mode artifact), % at 10 µM; hit rate 22% among 1,900; HEK293 M3R/RGS4 non-induced, Fluo-4 calcium, no carbachol; normalised: buffer wells 0%, carbachol wells 100%; shares compounds with RGS4 block;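 active = duplicate-averaged calcium rise in uninduced cells above buffer wells' mean plus 5 SD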
# MrgX1 ag confirm – reconfirmed activator of human MrgX1 receptor signaling; shares compounds with MrgX1 agonist; MrgX1-HEK293, Fluo-4 calcium fluorescence, FDSS; activation, % at 10 µM; hit rate 78% among 600; AID 602412;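 active = calcium signal rise, corrected for plate position, at least 3 library SD high, with starting brightness within 5 such deviations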
# MrgX1 antag conf – reconfirmed antagonist of human MrgX1 receptor signaling; shares compounds with MrgX1 antag; hit rate 19% among 2,300; remaining BAM8-22 calcium response % of control (active compounds read low), % at 10 µM; MrgX1-HEK293, BAM8-22 calcium flux, Fluo-4; active compounds read low;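 active = remaining agonist calcium response no higher than 100% minus 3 SD of agonist-only control wells, with starting fluorescence near control levels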;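 also: agonist BAM8-22 given at a near maximal EC90 to ECmax level; peak minus minimum fluorescence divided by baseline after agonist addition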
# HEK293 Ca flux – counter-screen for MrgX1 antagonists: effect in parental HEK293 cells; Fluo-4 calcium fluorescence, FDSS; shares compounds with MrgX1 antag; fluorescence ratio F(max-min)/F0 at 10 µM; hit rate 2% among 4,000;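 active = duplicate-averaged calcium fluorescence ratio at least three times the standard deviation of buffer wells, a nonspecific response in parental cells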
# HEK293 Ca counter – MrgX1 allosteric activator counter-screen hit in parental HEK293 cells; shares compounds with MrgX1 antag; parental HEK293 calcium flux, Fluo-4 fluorescence ratio; active compounds read high; fluorescence ratio F(max-min)/F0 at 10 µM; hit rate 0.4% among 4,000;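 active = calcium fluorescence ratio, averaged over duplicates, at least 3 SD of the buffer-well ratio, meaning a nonspecific response in receptor-free cells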;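 also: untransfected parental HEK293 lacking MrgX1 used as counterscreen for MrgX1 allosteric activators; fluorescence change taken during the second addition on a kinetic imager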
# HEK293 Ca cntr2 – counter-screen for MrgX1 activators: effect in parental HEK293 cells; shares compounds with MrgX1 antag; Fluo-4 calcium fluorescence (FDSS); active compounds read high; fluorescence ratio F(max-min)/F0 at 10 µM; hit rate 8.7% among 4,000; AID 624115;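 active = calcium fluorescence ratio at least three times the spread of buffer wells, meaning a non-specific response in parental cells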
# * marks the source's active call; other numbers are inactive results; i = inactive; . = no result shown. The list is not random: actives were taken first. Their share in the collection is about 3.5%.
SMILES,RGS4 act,MrgX1 antag,MrgX1 agonist,MrgX1 allo act,RGS4 block,MrgX1 ag confirm,HEK293 Ca flux,HEK293 Ca counter,HEK293 Ca cntr2,others
O=c1c2cc(Cl)ccc2nc(-c2ccc([N+](=O)[O-])cc2)n1O,i,i,72*,i,i,270%*,i,i,63*,
CCc1ccc(-c2csc3ncn(Cc4ccc(C(=O)O)cc4)c(=O)c23)cc1,i,i,31*,i,i,149%*,i,i,i,
N#Cc1cc(-c2ccccc2)oc1NC(=O)c1ccccc1,i,i,i,i,i,.,.,.,.,
COc1cc(/C=C2/C(=O)NN(c3cccc(Cl)c3)C2=O)cc(OC)c1O,i,i,79*,i,i,421%*,i,i,84*,M3R Ca ctr=i;RGS4 inh ctr2=106%*
CCOC(=O)[C@@H]1[C@H]2COc3ccccc3[C@H]2N2C(=O)N(c3ccc(OC)cc3)C(=O)[C@]12C,i,-6.3*,i,i,i,.,i,i,i,RGS4 inh valid=i;M3R Ca ctr=i;RGS4 inh ctr2=i;MrgX1 antag conf=i
Cc1cccc(-n2ncc3c(NCc4ccccc4)ncnc32)c1,i,i,i,i,i,.,.,.,.,
Cc1ccc(NC(=O)CSC(N)=O)cc1Cl,i,-5*,i,i,6.1*,.,i,i,i,RGS4 inh valid=12%*;M3R Ca ctr=i;RGS4 inh ctr2=i;MrgX1 antag conf=85%*
CCCCOc1ccc(C(=O)NNC(=S)NC(=O)CC)cc1,i,i,i,i,i,.,.,.,.,
Cc1cc(C)nc(N/N=C/C2=C(N3CCOCC3)C(=C\c3ccc(Cl)cc3)/CC2)n1,i,i,i,i,i,.,.,.,.,
COc1ccc(-c2csc(NC(=O)CCN3C(=O)C4CC=CCC4C3=O)n2)cc1OC (centres undefined),-7.3*,i,45*,i,i,i,i,i,i,
CCOC(=O)[C@@H]1[C@H]2COc3ccccc3[C@@H]2N2C(=O)N(c3cccc(C)c3)C(=O)[C@]12C,i,-5.8*,i,i,i,.,i,i,i,RGS4 inh valid=i;M3R Ca ctr=i;RGS4 inh ctr2=i;MrgX1 antag conf=i
Cc1cc(N2CCOCC2)c2c(N)c(C)cc(C)c2n1,.,i,i,i,.,.,.,.,.,
CC(=O)COc1cccc2ccc(/C=C/c3ccc(Br)s3)nc12,i,i,38*,i,i,163%*,i,i,49*,
O=C1/C(=C\c2ccc(O)c(O)c2)SC(=S)N1Cc1ccccc1,i,-12*,i,i,14*,.,0.31*,i,i,RGS4 inh valid=16%*;M3R Ca ctr=36%*;RGS4 inh ctr2=42%*;MrgX1 antag conf=i
Cc1c(NC(=O)/C(=C/c2cccs2)c2cccs2)c(=O)n(-c2ccccc2)n1C,i,i,i,i,i,.,.,.,.,
CC(c1ccc(O)cc1)(c1ccc(O)cc1)c1ccc(CCBr)cc1,i,i,i,i,i,.,.,.,.,
NN1C(=O)NC(c2ccccc2)(c2ccccc2)C1=O,i,i,i,i,i,.,.,.,.,
COc1ccc2cc3cc(C(=O)NCc4ccccn4)oc3nc2c1,i,i,i,i,i,.,.,.,.,
COc1ccc(C(=O)CCS(=O)(=O)c2ccc(F)cc2)cc1OC,i,i,31*,i,36*,141%*,i,i,i,RGS4 inh valid=168%*;M3R Ca ctr=28%*;RGS4 inh ctr2=15%*
Cc1ccc(CNC(=O)c2ccc(Cl)c(S(N)(=O)=O)c2)n1C,i,i,71*,i,i,283%*,i,i,i,
O=C1N/C(=C/c2cccs2)C(=O)N1Cc1ccccc1F,i,i,i,i,i,.,.,.,.,
CN1CCN(CCC(=O)N2c3ccccc3Sc3ccc(Cl)cc32)CC1,i,i,i,i,i,.,.,.,.,
COc1ccc(Nc2nc(NC(C)(C)C)nc(N3CCCC3)n2)c(OC)c1,i,i,i,i,i,.,.,.,.,RGS4 inh valid=i;M3R Ca ctr=i;RGS4 inh ctr2=i
Cc1ccc(CN=Cc2[nH]c3ccc(Br)c(Cl)c3c2O)cc1,i,-6.8*,i,i,i,.,0.23*,i,i,RGS4 inh valid=i;M3R Ca ctr=i;RGS4 inh ctr2=48%*;MrgX1 antag conf=i
CC(=O)c1cn(CC(=O)Nc2ccc(C)c(C)c2)c2ccccc12,i,i,i,i,i,.,.,.,.,
SMILES,RGS4 act,MrgX1 antag,MrgX1 agonist,MrgX1 allo act,RGS4 block,MrgX1 ag confirm,HEK293 Ca flux,HEK293 Ca counter,HEK293 Ca cntr2,others
Cc1nc(-c2cccc(NC(=O)c3cccs3)c2)cs1,i,i,i,i,i,.,.,.,.,
Cc1oc2cc(O)ccc2c(=O)c1-c1nncn1-c1ccccc1,i,i,30*,i,i,i,i,i,i,
C=CCSC(=S)NC1CCS(=O)(=O)C1 (centres undefined),i,i,31*,i,i,i,i,i,i,
COc1ccc(CS(=O)(=O)/C(Cl)=C(/Cl)C(=O)Nc2ccc(OC)nc2)cc1,i,i,47*,i,13*,191%*,i,i,i,RGS4 inh valid=57%*;M3R Ca ctr=32%*;RGS4 inh ctr2=12%*
O=C(NCCOc1ccc(Cl)cc1)C1CCCCC1,i,i,i,i,i,.,.,.,.,
CCOC(=O)C(=O)C1=C(N2CCOCC2)/C(=C\c2ccc(F)cc2)CC1,i,i,27*,i,7.7*,220%*,i,i,45*,RGS4 inh valid=7.0%*;M3R Ca ctr=i;RGS4 inh ctr2=21%*
